According to ChEMBL document CHEMBL1124831, “Conjugate addition ligands of opioid antagonists. Methacrylate esters and ethers of 6 alpha- and 6 beta-naltrexol” (J Med Chem, 1990):

How the values were obtained:
[1] = biological target: T1, Opioid receptors; mu/kappa/delta (Homo sapiens, UniProt P41145+P41143+P35372); settings: Bos taurus; at 100 nM
Mu-type opioid receptor = Mu-type opioid receptor (Bos taurus, UniProt P79350); assay: In vitro binding affinity against Opioid receptor mu 1 from bovine caudate nucleus determined in presence of [3H]DAGO (1 nM)
Sequence of Mu-type opioid receptor (P79350 whole entry): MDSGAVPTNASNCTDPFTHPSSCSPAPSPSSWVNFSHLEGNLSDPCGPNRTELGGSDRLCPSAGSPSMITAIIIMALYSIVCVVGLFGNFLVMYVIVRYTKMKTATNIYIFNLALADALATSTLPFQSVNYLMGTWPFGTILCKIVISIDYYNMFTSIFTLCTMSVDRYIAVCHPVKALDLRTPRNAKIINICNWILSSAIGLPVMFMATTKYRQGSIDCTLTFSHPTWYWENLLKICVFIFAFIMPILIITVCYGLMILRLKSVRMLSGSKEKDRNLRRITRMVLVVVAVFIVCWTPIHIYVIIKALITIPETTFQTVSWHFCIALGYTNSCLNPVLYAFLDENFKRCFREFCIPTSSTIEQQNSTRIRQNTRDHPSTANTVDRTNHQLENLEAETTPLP
How it was run: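 Crude bovine striatal membranes were stored at -70 °C. […] Competitor was tested at five concentrations, with nonspecific binding defined by 10 μM naloxone. Incubation was 45 min at 25 °C in 50 mM Tris-HCl or potassium phosphate, pH 7.4, with 1 mM EDTA. Read-out was GF/B filtration and scintillation counting. IC50 is from duplicates or triplicates.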

[2] = biological target: T1, Opioid receptors; mu/kappa/delta; assay: In vitro binding affinity against Opioid receptors from bovine caudate nucleus determined in presence of [3H]- bremazocine (0.5 nM); type: protein assay, Bos taurus; settings: target entry is the homologue from another species
How it was run: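 Crude bovine striatal membranes were stored at -70 °C. Competitor was tested at five concentrations, with nonspecific binding defined by 10 μM naloxone. Incubation was 45 min at 25 °C in 50 mM Tris-HCl or potassium phosphate, pH 7.4, with 1 mM EDTA. Read-out was GF/B filtration and scintillation counting. IC50 is from duplicates or triplicates.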

Mus musculus = species: Mus musculus; assay: Antagonist activity against morphine was determined […] in mice using tail flick assay; type: functional
How it was run: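 Mouse tail-flick test against morphine given sc, run by the Committee on Problems of Drug Dependence. The antagonist dose giving 50% blockade (AD50, mg/kg) is reported with 95% confidence limits.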

[3] = biological target: T1, Opioid receptors; mu/kappa/delta; settings: Bos taurus; at 100 nM; remark: listed apart in the source
[4] = biological target: T1, Opioid receptors; mu/kappa/delta; settings: Bos taurus; at 20 nM
[5] = biological target: T1, Opioid receptors; mu/kappa/delta; assay: Irreversible inhibition of 1 nM DAGO binding against Opioid receptors from unwashed bovine caudate membrane at 10 nM in presence of NaCl; set-up: scale not given: the % may be the effect or the level left; settings: Bos taurus, target entry is the homologue from another species
[6] = biological target: T1, Opioid receptors; mu/kappa/delta; assay: Irreversible inhibition of 1 nM DAGO binding against Opioid receptors from protected bovine caudate membrane at 10 nM in presence of NaCl; set-up: scale not given: the % may be the effect or the level left; settings: Bos taurus, target entry is the homologue from another species
[7] = biological target: T1, Opioid receptors; mu/kappa/delta; settings: Bos taurus; at 20 nM; remark: listed apart in the source
[8] = biological target: T1, Opioid receptors; mu/kappa/delta; settings: Bos taurus; at 100 nM; remark: listed apart in the source
[9] = biological target: T1, Opioid receptors; mu/kappa/delta; settings: Bos taurus; at 100 nM; remark: listed apart in the source
[10] = biological target: T1, Opioid receptors; mu/kappa/delta; settings: Bos taurus; at 100 nM; remark: listed apart in the source
[11] = biological target: T1, Opioid receptors; mu/kappa/delta; settings: Bos taurus; at 20 nM; remark: listed apart in the source

T1 sequence (P35372 whole entry, looked up): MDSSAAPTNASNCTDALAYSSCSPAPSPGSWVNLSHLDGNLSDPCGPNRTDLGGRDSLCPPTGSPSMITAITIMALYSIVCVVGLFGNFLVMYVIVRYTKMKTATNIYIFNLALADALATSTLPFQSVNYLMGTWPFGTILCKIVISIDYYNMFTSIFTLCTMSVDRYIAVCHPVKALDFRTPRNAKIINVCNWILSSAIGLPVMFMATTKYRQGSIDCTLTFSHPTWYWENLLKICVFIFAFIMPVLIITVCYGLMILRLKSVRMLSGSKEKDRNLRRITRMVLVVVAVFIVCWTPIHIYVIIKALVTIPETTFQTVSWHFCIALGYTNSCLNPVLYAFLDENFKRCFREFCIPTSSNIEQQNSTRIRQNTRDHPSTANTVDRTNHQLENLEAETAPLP
T1 sequence (P41143 whole entry, looked up): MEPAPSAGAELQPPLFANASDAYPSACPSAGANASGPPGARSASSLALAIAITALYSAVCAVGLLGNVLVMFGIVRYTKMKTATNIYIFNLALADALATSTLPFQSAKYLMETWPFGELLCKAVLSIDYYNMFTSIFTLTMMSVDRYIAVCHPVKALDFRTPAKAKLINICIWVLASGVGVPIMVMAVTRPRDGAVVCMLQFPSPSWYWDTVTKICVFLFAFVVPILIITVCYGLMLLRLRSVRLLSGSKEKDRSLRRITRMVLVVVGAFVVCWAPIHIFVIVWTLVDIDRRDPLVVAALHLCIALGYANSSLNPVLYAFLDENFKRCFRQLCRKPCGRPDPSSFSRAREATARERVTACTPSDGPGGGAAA
T1 sequence (P41145 whole entry, looked up): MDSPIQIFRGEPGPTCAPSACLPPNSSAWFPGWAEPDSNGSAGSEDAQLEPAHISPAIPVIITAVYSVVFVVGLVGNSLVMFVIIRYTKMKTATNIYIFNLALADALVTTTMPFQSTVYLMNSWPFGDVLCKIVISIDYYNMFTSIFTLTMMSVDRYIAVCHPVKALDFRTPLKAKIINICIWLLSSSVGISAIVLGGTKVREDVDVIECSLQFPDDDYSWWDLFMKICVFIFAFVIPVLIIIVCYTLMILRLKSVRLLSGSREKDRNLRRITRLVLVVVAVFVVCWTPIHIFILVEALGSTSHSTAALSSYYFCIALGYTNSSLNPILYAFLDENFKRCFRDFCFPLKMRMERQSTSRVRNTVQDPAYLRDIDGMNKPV

Row | SMILES | Control [1] [%] | IC50 (Mu-type opioid receptor) [nM] | IC50 [2] [nM] | AD50 (Mus musculus) [mg/kg] | Control [3] [%] | Control [4] [%] | Control [5] [%] | Control [6] [%] | Control [7] [%] | Control [8] [%] | Control [9] [%] | Control [10] [%] | Control [11] [%]
1 | C=C(C)C(=O)O[C@H]1CC[C@@]2(O)[C@H]3Cc4ccc(O)c5c4[C@@]2(CCN3CC2CC2)[C@H]1O5 | 22 | 6.8 | 20 | 0.02 | 100 | – | – | – | – | – | – | – | –
2 | C=C(CO[C@@H]1CC[C@@]2(O)[C@H]3Cc4ccc(O)c5c4[C@@]2(CCN3CC2CC2)[C@H]1O5)C(=O)OC | – | 1.5 | 12 | 0.02 | – | 35 | 20 | 95 | 59 | – | – | – | –
3 | C=C(C)C(=O)OC1CCC2(O)C3Cc4ccc(O)c5c4[C@@]2(CCN3CC2CC2)C1O5 (some centres undefined) | 39 | 1 | 5 | 0.02 | 100 | – | – | – | – | – | – | – | –
4 | C=C1CC2(CCC3(O)[C@H]4Cc5ccc(O)c6c5[C@@]3(CCN4CC3CC3)C2O6)OC1=O (some centres undefined) | – | 1.8 | 6 | – | – | – | – | – | – | 16 | 50 | 85 | –
5 | O=C1CC[C@@]2(O)[C@H]3Cc4ccc(O)c5c4[C@@]2(CCN3CC2CC2)[C@H]1O5 [NALTREXONE] | – | – | – | 0.007 | – | – | – | – | – | – | – | – | –
6 | C=C(COC1CCC2(O)C3Cc4ccc(O)c5c4[C@@]2(CCN3CC2CC2)C1O5)C(=O)OC (some centres undefined) | – | 0.18 | 2.4 | 0.07 | – | 17 | – | – | 79 | – | – | – | 96
